Data on 69 compounds can be found in ChEMBL document CHEMBL3400011, “Canthinone alkaloids are novel protein tyrosine phosphatase 1B inhibitors” (Bioorg Med Chem Lett, 2015).

The inhibition is the change of the read-out against control, counted positive when it falls.

For the assay, the target named is T1, Tyrosine-protein phosphatase non-receptor type 1 (Homo sapiens) (UniProt P18031).
T1 sequence (whole entry): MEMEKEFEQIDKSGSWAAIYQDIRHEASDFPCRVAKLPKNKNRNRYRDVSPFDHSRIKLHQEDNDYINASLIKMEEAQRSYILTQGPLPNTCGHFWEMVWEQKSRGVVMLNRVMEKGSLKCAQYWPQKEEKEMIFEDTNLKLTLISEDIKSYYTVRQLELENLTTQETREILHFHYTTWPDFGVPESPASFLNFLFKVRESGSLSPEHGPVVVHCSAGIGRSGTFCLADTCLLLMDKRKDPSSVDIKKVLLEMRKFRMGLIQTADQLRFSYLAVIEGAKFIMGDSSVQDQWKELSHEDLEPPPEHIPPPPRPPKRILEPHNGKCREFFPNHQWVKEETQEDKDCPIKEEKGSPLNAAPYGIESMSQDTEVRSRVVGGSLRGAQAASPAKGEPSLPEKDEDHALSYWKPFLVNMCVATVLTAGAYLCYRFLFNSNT
Put plainly: Inhibition of PTP1B (unknown origin) assessed as inhibition rate at 100 uM. The essentials:
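PTP1B enzymatic assay with RK-682 as the positive control. For the single-point screen, compounds were tested at a final 100 µM. For dose–response, inhibition was measured over a range of compound concentrations, and IC50 was obtained by regression analysis.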
For the compound `CC1NC(C(=O)O)Cc2c1[nH]c1ccccc21` (centres undefined), the inhibition came to 21.3%.
With `CCc1ncc(OC)c2c1[nH]c1c(O)cccc12` the figure was 27.1%; with `COc1ccc2c3ccnc4ccc(=O)n(c2c1)c43`, 34.9%; with `COc1c(O)c(=O)n2c3ccccc3c3ccnc1c32`, 42.8%.
Under `CCc1nccc2c1[nH]c1ccccc12` stands 30.2%; under `COC(=O)c1cc2c(cn1)[nH]c1ccccc12`, 23%; under `COn1c(=O)cc2c3ccccc3n3c(=O)ccc1c23`, 31.2%.
With `Oc1nccc2c1[nH]c1ccccc12` the figure was 8.5%; with `COc1cnc(C(C)=O)c2[nH]c3ccccc3c12`, 21.6%.
On to `CCC1NC(C(=O)c2ccccc2)Cc2c1[nH]c1ccccc21` (centres undefined), for which the inhibition came out at 4.7%.
`CCCCn1ccc2c3n(c(=O)c(=O)c(OC)c1-3)c1ccccc21`: the inhibition worked out at 11.7%.
With `COc1cnc(C(=O)CC(CO)c2ncc(OC)c3c2[nH]c2ccccc23)c2[nH]c3ccccc3c12` (centres undefined) the figure was 33%; with `O=C(O)CCc1nccc2c1[nH]c1ccccc12`, 39.3%.
With `O=c1ccc2nccc3c4c(O)cccc4n1c23` the figure was 50.6%.
With `COc1cccc2c1[nH]c1c(CCC(OC)C(=O)c3nccc4c3[nH]c3ccccc34)ncc(OC)c12` (centres undefined) the figure was 44.1%.
Turning to `CCc1nc(C(=O)OC)cc2c1[nH]c1ccccc12`, the inhibition came to 21.2%.
On to `O=C(O)C1Cc2c([nH]c3ccccc23)CN1` (centres undefined), for which the inhibition came to 26%.
Take `COCc1nccc2c1[nH]c1ccccc12`: the inhibition worked out at 27.4%.
On to `Cc1nc(C(=O)O)cc2c1[nH]c1ccccc12`, for which the inhibition is 18.2%.
With `COc1cnc2ccc(=O)n3c4ccccc4c1c23` the figure was 23.7%; with `CCc1c2[nH]c3ccccc3c2cc[n+]1[O-]`, 4.3%; with `O=Cc1nccc2c1[nH]c1ccccc12`, 9.8%.
As to `C=Cc1ncc(OC)c2c3ccccc3n(OC)c12`, the inhibition worked out at 33.5%.
Under `COc1c(OC)c2c3c(cc(=O)n2C)c2ccccc2n3c1=O` stands 34.4%; under `C(=C\c1nccc2c1[nH]c1ccccc12)/c1ccccc1`, 15%; under `COC(=O)C1Cc2c([nH]c3ccccc23)CN1` (centres undefined), 21.3%.
With `COc1cccc2c1[nH]c1c(CCn3ccc4c5n(c(=O)c(=O)cc3-5)c3ccccc43)ncc(OC)c12` the figure was 48.5%; with `COCCc1ncc(OC)c2c1[nH]c1c(OC)cccc12`, 28.6%.
Under `OCc1nccc2c1[nH]c1ccccc12` stands 17%; under `O=C(O)c1nccc2c1[nH]c1ccccc12`, 28.5%; under `COc1c(O)c2nccc3c4cc(O)ccc4n(c1=O)c23`, 30.5%.
For `CCc1ncc(OC)c2c1[nH]c1ccccc12`, the inhibition worked out at 16.1%.
Under `COc1c(OC)c2nc(O)cc3c4ccccc4n(c1=O)c23` stands 81.9%; under `COc1cnc(CCn2ccc3c4n(c(=O)c(=O)cc2-4)c2ccccc32)c2c1c1ccccc1n2OC`, 43.9%.
With `O=c1ccc2nccc3c4ccccc4n1c23` the figure was 15.3%.
In the case of `CCn1ccc2c3n(c(=O)c(=O)cc1-3)c1cc(OC)ccc21`, the inhibition stood at 59.4%.
As to `COc1c(OC)c2nccc3c4ccccc4n(c1=O)c23`, the inhibition was 26.5%.
Under `COc1cnc(C(O)CO)c2[nH]c3ccccc3c12` (centres undefined) stands 10.5%.
As for `CCCC1NC(C(=O)OC)Cc2c1[nH]c1ccccc21` (centres undefined), the inhibition stood at 7.9%.
With `CC(C)C1NC(C(=O)O)Cc2c1[nH]c1ccccc21` (centres undefined) the figure was 11.3%; with `CCCC1NC(C(=O)O)Cc2c1[nH]c1ccccc21` (centres undefined), 46.9%.
With `COCc1c2[nH]c3ccccc3c2cc[n+]1[O-]` the figure was 59%.
With `CCC1NC(C(=O)O)Cc2c1[nH]c1ccccc21` (centres undefined) the figure was 20.8%.
For the compound `C=Cc1ncc(OC)c2c1[nH]c1c(OC)cccc12`, the inhibition was 40.3%.
With `COc1c(OC)c2c3c(cc[n+]2[O-])c2ccccc2n3c1=O` the figure was 14.8%; with `COc1c(OC(C)=O)c(=O)n2c3ccccc3c3ccnc1c32`, 68.8%.
Under `COC(=O)c1nccc2c1[nH]c1ccccc12` stands 2.9%.
Under `Cc1c2[nH]c3ccccc3c2cc[n+]1[O-]` stands -3%; under `CC(=O)c1nccc2c1[nH]c1ccccc12`, 25.1%; under `COc1cccc2c1[nH]c1c(C(=O)CCC(=O)c3ncc(OC)c4c3[nH]c3c(OC)cccc34)ncc(OC)c12`, 43.8%.
In the case of `Cc1nccc2c1[nH]c1ccccc12`, the inhibition was determined as 7.7%.
With `Cn1c(=O)cc2c3ccccc3n3c(=O)ccc1c23` the figure was 33.6%; with `CCCCn1ccc2c3n(c(=O)c(=O)cc1-3)c1ccccc21`, 42%; with `COC(=O)/C=C/C(=O)c1ncc(OC)c2c1[nH]c1c(OC)cccc12`, 21%.
Under `CCn1ccc2c3n(c(=O)c(=O)c(OC)c1-3)c1ccccc21` stands 43.6%; under `COc1c(O)c(=O)n2c3ccccc3c3cc(=O)n(C)c1c32`, 26.3%; under `COC(=O)c1cc2c([nH]c3ccccc32)c(C)n1`, 14.3%.
Under `O=c1ccc2c3c(cc[n+]2[O-])c2ccccc2n13` stands 50.9%.
Regarding `O=c1c(CO)cc2nccc3c4ccccc4n1c23`, the inhibition was 33.8%.
Consider `NC(=O)c1nccc2c1[nH]c1ccccc12`, for which the inhibition was 20.3%.
With `COc1c2n(C)ccc3c-2n(c(=O)c1=O)c1ccccc31` the figure was 76.6%.
Under `O=c1c(O)cc2nccc3c4ccccc4n1c23` stands 84.7%; under `CCOC(=O)c1nccc2c1[nH]c1ccccc12`, 26.9%.
In the case of `O=C1NC(=O)c2[nH]c3ccccc3c2C1=O`, the inhibition amounted to 80.7%.
With `CCn1ccc2c3n(c(=O)c(=O)cc1-3)c1ccccc21` the figure was 63.4%; with `COc1c(OC(C)=O)c(=O)n2c3ccccc3c3cc(OC(C)=O)nc1c32`, 41.7%; with `COc1cnc(C(OC)OC(C)=O)c2[nH]c3ccccc3c12` (centres undefined), 11.6%.
Under `O=C(O)c1cc2c([nH]c3ccccc32)c(-c2cccc3c2OCO3)n1` stands 19.8%.
Under `COc1c(O)c2nccc3c4ccccc4n(c1=O)c23` stands 55.9%.
